4 compounds from ChEMBL document CHEMBL3822438, “Chlorin p6-Based Water-Soluble Amino Acid Derivatives as Potent Photosensitizers for Photodynamic Therapy” (J Med Chem, 2016) can be followed below.

Data set [1] can be described thus: Ratio of IC50 for dark toxicity to IC50 for phototoxicity in mouse B16F10 cells by cell counting kit-8 based spectrophotometric analysis. The conditions noted are these: for selectivity ratio: B16F10 cells, read-out: Ratio IC50. Details: species or system B16-F10. The method in brief:
(§1)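 CCK-8 dark toxicity. 5×10^3 cells seeded in 10% FBS medium (A375 in DMEM, B16-F10 in RPMI 1640). Exposed to graded compound concentrations for 48 h at 37 °C, kept in the dark. Fresh medium and CCK-8 added for 1.5 h, then absorbance read at 450 nm to give IC50. Ratio is dark IC50 over IC50 under light.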

Data set [2] is described as follows: Dark toxicity in mouse B16F10 cells assessed as cell viability after 48 hrs by cell counting kit-8 based spectrophotometric analysis. Details: species or system B16-F10. The conditions noted are these: for IC50 at 48 h: mouse, B16F10 cells. The method in brief:
as §1

Data set [3] relates to A-375. Kind of data set: Phototoxicity in human A375 cells assessed as cell viability after 24 hrs followed by irradiation with diode laser at 10 J/cm'2 measured after 24 hrs by cell counting kit-8 based spectrophotometric analysis. The data set is classed as functional. The method in brief: (§2)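 Phototoxicity by CCK-8. Cells loaded with a range of compound concentrations for 24 h at 37 °C, irradiated with a 678 nm diode laser at 10 J/cm², then incubated a further 24 h. Viability read as absorbance at 450 nm after 1.5 h with CCK-8.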

The nature of data set [4]: Phototoxicity in mouse B16F10 cells assessed as cell viability after 24 hrs followed by irradiation with diode laser at 10 J/cm'2 measured after 24 hrs by cell counting kit-8 based spectrophotometric analysis. Type of data set: functional, B16-F10. The method in brief:
as §2

Data set [5] can be described thus: (§3) Dark toxicity in human A375 cells assessed as cell viability after 48 hrs by cell counting kit-8 based spectrophotometric analysis. Details: species or system A-375. The conditions noted are these: human, A375 cells. The method in brief: as §1
Data set [6] in a line: Ratio of IC50 for dark toxicity to IC50 for phototoxicity in human A375 cells. Type of data set: cell-based, A-375. The following applies: for selectivity ratio: A375 cells, read-out: Ratio IC50. The method in brief: as §1
A short description of data set [7]: Dark toxicity in mouse B16F10 cells assessed as cell viability after 48 hrs by MTT assay. The data set is classed as cell-based, B16-F10. The method in brief: (§4)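 B16-F10 cells in RPMI 1640 with 10% FBS. Dark arm: compound for 48 h. Light arm: compound for 24 h, then 678 nm diode laser at 10 J/cm², then a further 24 h. Read-out by MTT for 4 h, formazan dissolved in DMSO, absorbance at 490 nm. Ratio is dark IC50 over light IC50.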

The nature of data set [8]: Ratio of IC50 for dark toxicity to IC50 for phototoxicity in mouse B16F10 cells by MTT assay. The data set is classed as cell-based, B16-F10. The method in brief:
as §4

Data set [9] relates to A-375. The description is as §3. The following applies: a-375. The method in brief: as §1
Data set [10] is described as follows: (§5) Phototoxicity in mouse B16F10 cells assessed as cell viability after 24 hrs followed by irradiation with diode laser at 10 J/cm'2 measured after 24 hrs by MTT assay. The data set is classed as functional, cell-based, B16-F10. The method in brief: as §4
Data set [11] can be described thus: Drug uptake in nucleus of mouse B16F10 cells at 10 uM incubated in dark for 24 hrs by confocal microscopy. The data set is classed as ADME, cell-based. The following applies: b16-f10, 24 h.
Data set [12] relates to B16-F10. Kind of data set: Induction of apoptosis in mouse B16F10 cells assessed as early apoptotic cells at 5 uM after 24 hrs followed by irradiation with diode laser at 10 J/cm'2 by alexa fluor 488 annexin V/PI double staining based flow cytometry (reference value: 0.08%). The data set is classed as functional.
Data set [13] deals with B16-F10. Nature of the data set: Induction of apoptosis in mouse B16F10 cells assessed as necrotic/late apoptotic cells at 2 uM after 24 hrs followed by irradiation with diode laser at 10 J/cm'2 by alexa fluor 488 annexin V/PI double staining based flow cytometry (reference value: 1.94%). Type of data set: functional.
The test system of data set [14] is B16-F10. Kind of data set: Induction of apoptosis in mouse B16F10 cells assessed as necrotic/late apoptotic cells after 24 hrs followed by irradiation with diode laser at 10 J/cm'2 by alexa fluor 488 annexin V/PI double staining based flow cytometry. The data set is classed as functional, cell-based.
A short description of data set [15]: Ratio of IC50 for dark toxicity to IC50 for phototoxicity in human A375 cells by CCK-8 assay.
Data set [16] deals with B16-F10. Nature of the data set: Phototoxicity in mouse B16F10 cells assessed as reduction in cell surviving fraction by irradiation with diode laser at 10 J/cm'2 at 5 uM after 24 hrs by cell counting kit-8 based spectrophotometric analysis. The data set is classed as functional. The method in brief: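 B16-F10 cells exposed to 5 µM for 24 h, then given varying 678 nm laser light doses. After a further 24 h, survival fraction was read by CCK-8 absorbance at 450 nm.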

A short description of data set [17]: Ratio of IC50 for test compound to IC50 for verteporfin for dark toxicity in mouse B16F10 cells by cell counting kit-8 based spectrophotometric analysis. Set-up: species or system B16-F10. The following applies: read-out: Ratio IC50.
A short description of data set [18]: Drug uptake in lysosomes of mouse B16F10 cells at 10 uM incubated in dark for 24 hrs by lyso tracker green dye based confocal microscopy. Type of data set: ADME, cell-based, Lysosome. The following applies: b16-f10, 24 h.
The nature of data set [19]: Drug uptake in endoplasmic reticulum of mouse B16F10 cells at 10 uM incubated in dark for 24 hrs by ER tracker green dye based confocal microscopy. The data set is classed as ADME, cell-based. The following applies: b16-f10, 24 h.
Data set [20] relates to B16-F10. Kind of data set: Induction of apoptosis in mouse B16F10 cells assessed as early apoptotic cells at 2 uM after 24 hrs followed by irradiation with diode laser at 10 J/cm'2 by alexa fluor 488 annexin V/PI double staining based flow cytometry (reference value: 0.08%). The data set is classed as functional.
For data set [21], the system named is B16-F10. Nature of the data set: Induction of apoptosis in mouse B16F10 cells assessed as necrotic/late apoptotic cells at 5 uM after 24 hrs followed by irradiation with diode laser at 10 J/cm'2 by alexa fluor 488 annexin V/PI double staining based flow cytometry (reference value: 1.94%). Type of data set: functional.
Data set [22] relates to B16-F10. Kind of data set: Phototoxicity in mouse B16F10 cells assessed as reduction in cell surviving fraction by irradiation with diode laser at 10 J/cm'2 after 24 hrs by cell counting kit-8 based spectrophotometric analysis. Type of data set: functional. The method in brief: (§6)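 Survival fraction after PDT. Cells held 24 h at 2 µM or 0.2 µM, irradiated at 678 nm with 10 J/cm², then cultured another 24 h. Viability measured by CCK-8 at 450 nm.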

Data set [23] in a line: Aqueous solubility of the compound in PBS buffer at pH 7.4. Type of data set: physicochemical.
The subject of data set [24] is B16-F10. Kind of data set: Antitumor activity against B16F10 cells implanted in C57BL/6 mouse assessed as tumor growth inhibition at 1 mg/kg, iv administered for 2 hrs followed by irradiation with laser at 150 J/cm'2 for 10 mins. The data set is classed as functional, organism-based. The method in brief: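 B16-F10 cells (2×10^4) inoculated subcutaneously into the right thigh of male C57BL/6 mice aged 6-8 weeks. Mice with tumours 6-8 mm in diameter were used, 5 per group. Irradiation at 678 nm diode laser, 250 mW/cm² for 10 min, 2 h after i.v. dosing. Tumour volume measured by caliper as (W²×L)/2. Survival recorded daily and analysed by Kaplan-Meier with log-rank test.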

Data set [25] can be described thus: Dark toxicity in mouse B16F10 cells assessed as reduction in cell surviving fraction at 50 to 300 uM after 48 hrs by cell counting kit-8 based spectrophotometric analysis. The conditions noted are these: b16-f10, 48 h. The method in brief:
(§7)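 Survival fraction measured in the dark by CCK-8 after 48 h exposure at 37 °C to 300 µM or 50 µM. Cells were in 10% FBS medium (A375 in DMEM, B16-F10 in RPMI 1640). Viability read as absorbance at 450 nm after 1.5 h with CCK-8.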

A short description of data set [26]: Ratio of IC50 for test compound to IC50 for verteporfin for dark toxicity in human A375 cells by cell counting kit-8 based spectrophotometric analysis. Set-up: species or system A-375. The following applies: read-out: Ratio IC50.
The nature of data set [27]: Drug uptake in golgi apparatus of mouse B16F10 cells at 10 uM incubated in dark for 24 hrs by golgi tracker green dye based confocal microscopy. The data set is classed as ADME, cell-based. The following applies: b16-f10, 24 h.
Data set [28] in a line: Drug uptake in mitochondria of mouse B16F10 cells at 10 uM incubated in dark for 24 hrs by mito tracker green FM dye based confocal microscopy. Type of data set: ADME. The conditions noted are these: b16-f10, 24 h.
In data set [29] the test system is A-375. Nature of the data set: Dark toxicity in human A375 cells assessed as reduction in cell surviving fraction at 50 to 300 uM after 48 hrs by cell counting kit-8 based spectrophotometric analysis. The conditions noted are these: a-375, 48 h. The method in brief:
as §7

A short description of data set [30]: Antitumor activity against B16F10 cells implanted in C57BL/6 mouse assessed as survival time at 1 mg/kg, iv administered for 2 hrs followed by irradiation with laser at 150 J/cm'2 for 10 mins (reference value: 13 days). Type of data set: functional, B16-F10.
The test system of data set [31] is B16-F10. The description is as §5. Type of data set: functional, cell-based. The method in brief: as §4
Data set [32] concerns A-375. Nature of the data set: Phototoxicity in human A375 cells assessed as reduction in cell surviving fraction by irradiation with diode laser at 10 J/cm'2 after 24 hrs by cell counting kit-8 based spectrophotometric analysis. The data set is classed as functional. The method in brief: as §6
Setting [33] is: Homo sapiens, A-375, light or radiation study, 24 h.
The mark [34] stands for this setting: Mus musculus, B16-F10, light or radiation study, 24 h.

In brackets after ≈: the same amount, converted by molar mass. Activity calls are given as the source filed them. The calls are words filed in the database; no cut-off is given here. Bounds are passed on as bounds.

For `CCC1=C(C)c2cc3[nH]c(cc4nc(c(C(=O)OC)c5[nH]c(cc1n2)c(C)c5C(=O)OC)C(CCC(=O)N[C@@H](CC(=O)O)C(=O)O)=C4C)[C@@]1(C)C3=CC=C(C(=O)OC)[C@H]1C(=O)OC`, the values for the selectivity ratio in data set [1] and in [6] were 118 and over 99.3, respectively. The IC50 at 48 h in data set [2] is 271 µM; in data set [5], over 300 µM. Moreover, the 50% inhibitory concentration (IC50) with A-375 [3] (setting [33]) was 3.02 µM; in data set [4] (setting [34]) it was 2.29 µM.
For the compound `CCC1=C(C)c2cc3[nH]c(cc4nc(c(C(=O)OC)c5[nH]c(cc1n2)c(C)c5C(=O)OC)C(CCC(=O)O)=C4C)[C@@]1(C)C3=CC=C(C(=O)OC)[C@H]1C(=O)OC`, the selectivity ratio in data set [1] came out at 16.7; in [6] it was 15.5. The half-maximal inhibitory concentration (IC50) at 48 h in data set [2] turned out to be 15.3 µM; in [5] it was 22.8 µM. Also, the values for the IC50 (in the data set with A-375 [3] (setting [33]); in data set [4] (setting [34])) were 1.47 µM and 0.92 µM, respectively.
In the case of VERTEPORFIN, the “Ratio IC50” value is reported as 20.77 in data set [1] (b16-f10), 23.39 in [8] (b16-f10) and 17.64 in data set [6] (a-375). Further, the IC50 in data set [2] (b16-f10) was 24.9 µM; in the data set with A-375 [3] (a-375), 2.06 µM; in data set [4] (b16-f10) it was 1.2 µM; in data set [7] (b16-f10), 25 µM; in the data set with A-375 [9], 36.3 µM; in data set [10] (b16-f10), 1.07 µM.
Regarding `C=Cc1c(C)c2cc3nc(c(C(=O)OC)c4[nH]c(cc5nc(cc1[nH]2)C(C)=C5CC)c(C)c4C(=O)OC)[C@@H](CCC(=O)N[C@@H](CC(=O)O)C(=O)O)[C@@H]3C`, the Drug uptake result in [11] was “Not Active”; in data set [18], “Active”; in [19] it was “Active”; in data set [27] it was “Active”; in [28], “Active”. Besides, the selectivity ratio was over 441 in data set [1]; over 306 in data set [15]; over 8.3 in [17]; over 400 in [8] (B16F10 cells, read-out: Ratio IC50); over 8.3 in data set [26]; over 306 in [6]. Also, the half-maximal inhibitory concentration (IC50) at 48 h is over 300 µM in data set [2]; over 300 µM in [7] (mouse, B16F10 cells); over 300 µM in [5]. The Activity is 5.61% in the data set on B16-F10 [12]; 68.23% with B16-F10 [13]; “Dose-dependent effect” in the data set with B16-F10 [14]; 0.3% in the data set with B16-F10 [20]; 82.05% in the data set on B16-F10 [21]; “Dose-dependent effect” in the data set with B16-F10 [22]. In addition, the Activity result in data set [25] was “Non-toxic”; in the data set on A-375 [29], “Non-toxic”; in the data set with B16-F10 [31], “Dose-dependent effect”; in the data set with A-375 [32], “Dose-dependent effect”. For the same compound, the values for the half-maximal inhibitory concentration (IC50) (in the data set with A-375 [3] (setting [33]); in [4] (setting [34]); in [10] (setting [34])) were 0.98 µM, 0.68 µM and 0.75 µM, respectively. The result with B16-F10 [16] was Active. Moreover, the concentration in solution in data set [23] (solubility) came to 41.7 µM (≈ 30.3 µg/mL). For the same compound, the TGI entry in the data set on B16-F10 [24] is “Active”. Also, the MST in data set [30] came out at 21 days.
